In ChEMBL document CHEMBL4052830, “Dual Nicotinic Acetylcholine Receptor α4β2 Antagonists/α7 Agonists: Synthesis, Docking Studies, and Pharmacological Evaluation of Tetrahydroisoquinolines and Tetrahydroisoquinolinium Salts” (J Med Chem, 2018):
Calls of active or inactive are those of the source. No cut-off for these calls is given here.

Legend:
[1] = molecular target: T1, Neuronal acetylcholine receptor; alpha3/beta4 (Rattus norvegicus, UniProt P04757+P12392); assay: Displacement of [3H]epibatidine from rat alpha3beta4 nAChR expressed in HEK293 cell membranes after 4 hrs by scintillation counting method
How it was run: (§1)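 Membranes from HEK293 lines stably expressing α3β4, α4β4 or α4β2 nAChR, [3H]epibatidine competition binding. Ki came from concentration-inhibition curves. Means of 3–5 experiments in duplicate.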

[2] = molecular target: T2, Neuronal acetylcholine receptor subunit alpha-7 (Homo sapiens, UniProt P36544); assay: Agonist activity at human alpha7 nAChR expressed in HEK293 cells co-expressing Ric-3/NACHO assessed as induction of calcium mobilization measured up to 90 secs in presence of PNU-120596 by FLIPR assay; format: cell-based
How it was run: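 Human α7 nAChR stably co-expressed with Ric-3 and NACHO in HEK293 cells, Ca2+/Fluo-4 fluorescence assay. Assay buffer held 3 μM PNU-120596 (α7 PAM) to slow desensitization. Agonist concentration-response curves gave EC50 and Rmax. Means of 3–5 experiments run in duplicate.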

[3] = molecular target: Neuronal acetylcholine receptor; alpha4/beta2 (Rattus norvegicus, UniProt P09483+P12390); assay: Displacement of [3H]epibatidine from rat alpha4beta2 nAChR expressed in HEK293 cell membranes after 4 hrs by scintillation counting method; how it was run: as §1
[4] = molecular target: T1, Neuronal acetylcholine receptor; alpha3/beta4; assay: Antagonist activity at rat alpha3beta4 nAChR expressed in HEK293 cells assessed as inhibition of (S)-nicotine-induced […] response measured up to 90 secs by FMP assay; format: cell-based
How it was run: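 Rat α3β4 nAChR in stably expressing HEK293 cells, FLIPR Membrane Potential Blue assay. Antagonist mode against (S)-nicotine at EC70–EC90. IC50 derived from concentration-inhibition curves. Means of 3–5 experiments in duplicate.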

[5] = molecular target: Nicotinic acetylcholine receptor alpha-4/beta-2 (Mus musculus, UniProt Q8R493+Q9ERK7); assay: Antagonist activity at mouse alpha4beta2 nAChR expressed in HEK293 cells assessed as inhibition of (S)-nicotine-induced […] response measured up to 90 secs by FMP assay; format: cell-based
How it was run: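 Mouse α4β2 nAChR in stably expressing HEK293T cells, FLIPR Membrane Potential Blue assay. IC50 came from concentration-inhibition curves. Means of 3–5 experiments in duplicate.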

[6] = molecular target: Neuronal acetylcholine receptor; alpha4/beta4 (Rattus norvegicus, UniProt P09483+P12392); assay: Displacement of [3H]epibatidine from rat alpha4beta4 nAChR expressed in HEK293 cell membranes after 4 hrs by scintillation counting method; how it was run: as §1
[7] = molecular target: T2, Neuronal acetylcholine receptor subunit alpha-7; assay: Agonist activity at human alpha7 nAChR expressed in HEK293 cells co-expressing Ric-3/NACHO assessed as induction of calcium mobilization at 30 uM measured up to 90 secs in presence of PNU-120596 by FLIPR assay; format: cell-based
[8] = molecular target: T2, Neuronal acetylcholine receptor subunit alpha-7; assay: Antagonist activity at human alpha7 nAChR expressed in HEK293 cells co-expressing Ric-3/NACHO assessed as inhibition of ACh-induced calcium mobilization measured up to 90 secs in presence of PNU-120596 by FLIPR assay; format: cell-based
How it was run: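 Human α7 nAChR stably co-expressed with Ric-3/NACHO in HEK293 cells. Antagonist mode in the Ca2+/Fluo-4 assay: test ligand inhibits acetylcholine at EC70–EC90, with 3 μM PNU-120596 in the buffer. IC50 came from concentration-inhibition curves. Means of 3–5 experiments run in duplicate.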

T1 sequence (P04757 whole entry): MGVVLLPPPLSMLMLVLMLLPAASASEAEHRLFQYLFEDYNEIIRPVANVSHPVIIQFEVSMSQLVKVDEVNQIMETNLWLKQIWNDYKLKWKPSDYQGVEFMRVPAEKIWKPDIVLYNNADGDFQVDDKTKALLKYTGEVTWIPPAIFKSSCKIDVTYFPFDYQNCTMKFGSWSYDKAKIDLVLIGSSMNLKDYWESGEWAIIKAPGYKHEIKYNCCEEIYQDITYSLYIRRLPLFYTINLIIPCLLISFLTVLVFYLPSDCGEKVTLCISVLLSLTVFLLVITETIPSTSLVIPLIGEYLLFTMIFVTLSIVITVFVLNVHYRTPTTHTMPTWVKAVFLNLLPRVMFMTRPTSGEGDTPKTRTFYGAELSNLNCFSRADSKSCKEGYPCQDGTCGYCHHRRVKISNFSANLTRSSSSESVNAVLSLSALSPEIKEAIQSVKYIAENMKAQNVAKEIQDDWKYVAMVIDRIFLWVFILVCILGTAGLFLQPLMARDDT
T1 sequence (P12392 whole entry): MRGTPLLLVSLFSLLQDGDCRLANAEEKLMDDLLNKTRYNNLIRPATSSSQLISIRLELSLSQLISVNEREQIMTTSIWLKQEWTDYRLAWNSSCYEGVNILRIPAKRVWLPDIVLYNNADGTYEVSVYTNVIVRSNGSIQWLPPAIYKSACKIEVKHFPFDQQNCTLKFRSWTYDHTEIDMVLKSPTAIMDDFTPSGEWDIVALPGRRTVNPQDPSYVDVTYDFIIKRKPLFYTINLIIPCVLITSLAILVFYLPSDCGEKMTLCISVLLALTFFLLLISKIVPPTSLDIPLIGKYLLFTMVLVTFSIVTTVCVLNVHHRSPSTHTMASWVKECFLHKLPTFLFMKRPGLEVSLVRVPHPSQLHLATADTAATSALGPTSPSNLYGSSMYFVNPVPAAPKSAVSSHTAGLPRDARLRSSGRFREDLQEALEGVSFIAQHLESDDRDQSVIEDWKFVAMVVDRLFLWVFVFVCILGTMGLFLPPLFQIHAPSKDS
Neuronal acetylcholine receptor; alpha4/beta2, sequence (P09483 whole entry): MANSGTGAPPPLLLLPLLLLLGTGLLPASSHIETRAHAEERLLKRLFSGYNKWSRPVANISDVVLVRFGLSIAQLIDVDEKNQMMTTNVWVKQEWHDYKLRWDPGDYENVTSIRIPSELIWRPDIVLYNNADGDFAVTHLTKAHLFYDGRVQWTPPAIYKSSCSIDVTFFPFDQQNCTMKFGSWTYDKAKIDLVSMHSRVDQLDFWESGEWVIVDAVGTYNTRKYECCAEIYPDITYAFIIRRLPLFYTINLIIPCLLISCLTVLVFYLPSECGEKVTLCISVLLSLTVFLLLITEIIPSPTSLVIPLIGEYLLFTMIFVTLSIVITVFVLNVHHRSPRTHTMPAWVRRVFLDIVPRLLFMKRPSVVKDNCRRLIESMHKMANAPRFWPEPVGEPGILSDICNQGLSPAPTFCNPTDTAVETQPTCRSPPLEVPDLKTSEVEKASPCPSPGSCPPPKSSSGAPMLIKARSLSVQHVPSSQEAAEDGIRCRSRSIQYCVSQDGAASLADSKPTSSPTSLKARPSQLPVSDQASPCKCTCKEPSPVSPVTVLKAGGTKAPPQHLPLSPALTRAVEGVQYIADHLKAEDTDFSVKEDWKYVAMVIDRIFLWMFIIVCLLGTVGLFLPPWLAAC
Neuronal acetylcholine receptor; alpha4/beta2, sequence (P12390 whole entry): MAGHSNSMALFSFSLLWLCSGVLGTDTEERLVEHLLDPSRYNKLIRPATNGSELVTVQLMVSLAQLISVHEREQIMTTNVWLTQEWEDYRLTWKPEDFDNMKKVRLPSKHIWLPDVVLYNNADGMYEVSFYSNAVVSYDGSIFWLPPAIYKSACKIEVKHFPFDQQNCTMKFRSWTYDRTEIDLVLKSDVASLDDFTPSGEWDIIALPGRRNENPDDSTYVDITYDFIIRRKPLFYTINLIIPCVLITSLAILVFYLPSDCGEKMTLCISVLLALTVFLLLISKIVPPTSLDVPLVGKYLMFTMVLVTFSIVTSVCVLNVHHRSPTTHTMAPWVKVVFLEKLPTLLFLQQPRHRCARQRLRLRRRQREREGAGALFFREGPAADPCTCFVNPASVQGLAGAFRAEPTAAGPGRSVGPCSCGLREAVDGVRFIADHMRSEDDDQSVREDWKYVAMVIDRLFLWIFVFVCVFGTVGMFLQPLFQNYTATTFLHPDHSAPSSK
Neuronal acetylcholine receptor; alpha4/beta4, sequence (P09483 whole entry): as the sequence (P09483 whole entry) above
Neuronal acetylcholine receptor; alpha4/beta4, sequence (P12392 whole entry): as the sequence (P12392 whole entry) above
T2 sequence (P36544 whole entry): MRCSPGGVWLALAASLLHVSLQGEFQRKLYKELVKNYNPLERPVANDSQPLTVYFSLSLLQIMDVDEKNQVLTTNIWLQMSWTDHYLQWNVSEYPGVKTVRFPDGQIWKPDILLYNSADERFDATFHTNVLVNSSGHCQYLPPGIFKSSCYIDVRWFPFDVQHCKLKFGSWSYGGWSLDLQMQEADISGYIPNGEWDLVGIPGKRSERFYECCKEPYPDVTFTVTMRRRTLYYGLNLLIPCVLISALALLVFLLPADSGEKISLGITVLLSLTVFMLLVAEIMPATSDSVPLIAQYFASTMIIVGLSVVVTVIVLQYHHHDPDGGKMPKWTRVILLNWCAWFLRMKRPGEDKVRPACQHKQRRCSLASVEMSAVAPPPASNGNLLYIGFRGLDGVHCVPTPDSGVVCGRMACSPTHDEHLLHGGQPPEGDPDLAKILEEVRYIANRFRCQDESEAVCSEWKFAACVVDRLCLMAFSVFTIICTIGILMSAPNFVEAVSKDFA
Nicotinic acetylcholine receptor alpha-4/beta-2, sequence (Q9ERK7 whole entry): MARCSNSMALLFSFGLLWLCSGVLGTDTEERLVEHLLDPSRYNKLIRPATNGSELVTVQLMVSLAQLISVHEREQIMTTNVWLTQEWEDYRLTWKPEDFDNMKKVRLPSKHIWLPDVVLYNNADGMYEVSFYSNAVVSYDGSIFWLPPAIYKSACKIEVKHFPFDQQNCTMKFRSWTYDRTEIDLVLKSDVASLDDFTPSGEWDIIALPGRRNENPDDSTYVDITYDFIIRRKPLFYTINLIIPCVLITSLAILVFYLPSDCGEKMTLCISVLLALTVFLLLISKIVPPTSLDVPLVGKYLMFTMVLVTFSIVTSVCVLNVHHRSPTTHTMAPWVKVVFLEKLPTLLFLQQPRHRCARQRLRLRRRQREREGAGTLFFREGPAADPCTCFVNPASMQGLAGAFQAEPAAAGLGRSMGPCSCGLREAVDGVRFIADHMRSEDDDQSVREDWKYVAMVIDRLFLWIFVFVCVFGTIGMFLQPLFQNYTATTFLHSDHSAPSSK
Nicotinic acetylcholine receptor alpha-4/beta-2, sequence (Q8R493 whole entry): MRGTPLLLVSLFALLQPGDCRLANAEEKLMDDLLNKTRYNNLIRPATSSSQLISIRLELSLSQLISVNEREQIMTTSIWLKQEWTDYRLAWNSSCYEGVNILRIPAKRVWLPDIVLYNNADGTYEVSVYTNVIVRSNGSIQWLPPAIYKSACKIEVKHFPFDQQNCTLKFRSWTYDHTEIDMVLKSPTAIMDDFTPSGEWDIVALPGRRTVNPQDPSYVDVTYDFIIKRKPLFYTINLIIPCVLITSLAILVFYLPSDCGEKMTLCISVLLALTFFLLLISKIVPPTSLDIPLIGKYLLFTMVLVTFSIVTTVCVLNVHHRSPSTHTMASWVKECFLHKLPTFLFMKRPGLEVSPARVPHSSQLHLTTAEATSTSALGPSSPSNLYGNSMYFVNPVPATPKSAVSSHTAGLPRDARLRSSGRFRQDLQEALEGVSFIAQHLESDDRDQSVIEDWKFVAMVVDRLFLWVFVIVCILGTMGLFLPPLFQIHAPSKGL

| SMILES | Ki [1] [µM] | EC50 [2] [µM] | Ki [3] [µM] | IC50 [4] [µM] | IC50 [5] [µM] | Ki [6] [µM] | Activity [7] | IC50 [8] [µM] |
| --- | --- | --- | --- | --- | --- | --- | --- | --- |
| COc1cc2c(cc1OC)C1CCC[N+]1(C)CC2 (stereo unspecified) | 50 | 7.5 | 2.4 | 100 | 30 | 30 | – | – |
| COc1ccc2c(c1)C1CCCN1CC2 (stereo unspecified) | 100 | – | 1.4 | > 100 | 9.1 | 3.3 | Active | – |
| COc1cc2c(cc1OCc1ccccc1)C1CCCN1CC2 (stereo unspecified) | 300 | – | 50 | > 100 | 50 | 300 | – | 11 |
| COc1ccc2c(c1)C1CCC[N+]1(C)CC2 (stereo unspecified) | 9.3 | 1.2 | 0.23 | 50 | 1.8 | 0.92 | – | – |
| CCC[N+]1(C)CCc2cc(OC)c(OC)cc2C1 (stereo unspecified) | 300 | > 100 | 14 | > 300 | 30 | 300 | – | > 100 |
| COc1cc2c(cc1OCc1ccccc1)CCN1CCCC21 (stereo unspecified) | 100 | – | 6.3 | 100 | 30 | 300 | – | 5.7 |
| COc1cc2c(cc1OC)C[N+](C)(C)CC2 | 100 | 9 | 0.63 | > 300 | 11 | 50 | – | – |
| C=CC[N+]1(C)CCc2cc(OC)c(OC)cc2C1 (stereo unspecified) | > 300 | > 100 | 30 | > 300 | 30 | 300 | – | > 100 |
| COc1cc2c(cc1OC)[C@@H]1CCCN1CC2 | > 100 | > 100 | > 100 | > 100 | > 100 | > 100 | – | > 100 |
| COc1cc2c(cc1O)CN(C)CC2 | 100 | > 100 | – | 100 | – | – | – | > 100 |
| COc1cc2c(cc1OC)CN(C)CC2 | – | > 100 | – | – | – | – | – | > 100 |
| COc1cc2c(cc1OC)C[N+](C)(Cc1ccccc1)CC2 (stereo unspecified) | 300 | – | 30 | > 300 | 30 | > 300 | – | 2 |
| c1ccc2c(c1)CCN1CCCC21 (stereo unspecified) | 100 | – | 8.5 | > 100 | 15 | 100 | – | 100 |
| COc1ccc2c(c1)CCN(C)C2 | 100 | > 100 | 2.6 | > 100 | 6.2 | 25 | – | > 100 |
| COc1cc2c(cc1OCc1ccccc1)CN(C)CC2 | 300 | – | 15 | > 300 | 23 | 300 | – | 30 |
| COc1ccc2c(c1)CC[N+](C)(C)C2 | 9.3 | 4.4 | 0.68 | > 100 | 1.4 | 1.5 | – | – |
| COc1ccc2c(c1)CCN1CCCC21 (stereo unspecified) | > 100 | > 100 | 25 | > 100 | 100 | 100 | – | > 100 |
| COc1cc2c(cc1OC)[C@H]1CCC[N+]1(C)CC2 (stereo partly specified) | 25 | 5.1 | 2.4 | > 100 | 7.2 | 25 | – | – |
| CN1CCc2cc3c(cc2C1)OCO3 | – | > 100 | 17 | – | – | – | – | > 100 |
| COc1ccc2c(c1)CC[N+]1(C)CCCC21 (stereo unspecified) | 25 | 5.2 | 3.6 | 100 | 30 | 12 | – | – |
| C[N+]12CCC[C@H]1c1cc3c(cc1CC2)OCO3 (stereo partly specified) | 25 | 5.4 | 25 | > 100 | > 100 | 25 | – | – |
| COc1cc2c(cc1OCc1ccccc1)CCN(C)C2 | 300 | – | 2.9 | 100 | 24 | 300 | – | 30 |
| COc1cc2c(cc1O)C[N+](C)(C)CC2 | 25 | 0.99 | 0.4 | > 100 | 1.2 | 8.9 | – | – |
| COc1ccc(CC2c3cc(OC)c(OC)cc3CCN2C)cc1OC (stereo unspecified) [LAUDANOSINE] | > 100 | > 100 | 100 | > 100 | > 100 | > 100 | – | > 100 |
| COC1CC=C2CCN3CCC4=C(CC(=O)OC4)[C@]23C1 (stereo partly specified) | 100 | – | 0.65 | 100 | 0.6 | 25 | – | 100 |
| COc1cc2c(cc1OC)C1CCCN1CC2 (stereo unspecified) | 100 | > 100 | 4.6 | – | 30 | – | – | > 100 |
| COc1cc2c(cc1OC)[C@H]1CCCN1CC2 | 100 | > 100 | 2.5 | > 100 | 16 | 100 | – | > 100 |
| COc1cc2c(cc1OC)[C@@H]1CCC[N+]1(C)CC2 (stereo partly specified) | 25 | 6.5 | 25 | > 100 | > 100 | 7.5 | – | – |
| C[N+]12CCCC1c1ccccc1CC2 (stereo unspecified) | 50 | 2.2 | 17 | > 100 | 50 | 25 | – | – |
| c1c2c(cc3c1OCO3)C1CCCN1CC2 (stereo unspecified) | > 100 | – | 0.5 | – | 2.3 | 9.3 | Active | – |
